This data set relates to MS2 coat protein. The data set is described as follows: apparent Kd, MS2 coat protein; higher = weaker binding; RNA-MaP array; FMN 200 µM where present. In short, it runs like this: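 Apparent Kd: the median of filtered binding-curve fits from single clusters. Designs were transcribed on Illumina sequencing-chip clusters by stalled E. coli RNA polymerase and titrated with SNAP-549-labelled MS2 coat protein from 0.7 or 1.5 nM, doubling to 3 µM, in 100 mM Tris-HCl pH 7.5, 80 mM KCl, 4 mM MgCl2, BSA, DTT, yeast tRNA and Tween-20. Each series ran without and then with constant ligand, and green signal was normalised to red-channel RNA signal and control-cluster median Fmax.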

The mark [1] stands for this setting: designed as: ON switch for flavin mononucleotide, no ligand.
[2] abbreviates: ligand present: flavin mononucleotide, designed as: ON switch for flavin mononucleotide.
Setting [3] is: designed as: OFF switch for flavin mononucleotide, no ligand.
Where [4] appears, read: ligand present: flavin mononucleotide, designed as: OFF switch for flavin mononucleotide.

As usually defined, the apparent Kd is the concentration giving half-maximal binding under the conditions of the assay.

With “GGUACCAACACAGGAUAUGCUUUCCUUUGGGAAGCAGAAGGGUGAAAACAUGAGGAUCACCCAUGUGGUACCGGGCGUGAGCCC”, the “apparent Kd” value under setting [1] was 534 nM and the “apparent Kd” value under setting [2] stood at 39 nM.
In the case of “GUGUUACAUGAGGAUCACCCAUGUUGUUGUAGAUAAGGAUAUAUGGUAACGAGAGAAAUAAUAGAAGGUAUUAGGC”, the “apparent Kd” value is, setting by setting: under setting [1], 37 nM; under setting [2], 31.6 nM.
Take “GCGGUCAACGUAGGAUAUCUUCAGCCGCAGCGCAUUGCUGUACAUGAGGAUCACCCAUGUCCUGGAGAGAAGGACGGACUGCAA”: the “apparent Kd” value runs as follows: under setting [1], 145 nM; under setting [2], 23.2 nM.
As to “ACUUGCUUGCAGAAGGGUGACAUGAGGAUCACCCAUGUAGCGGGCCGGCUUAAAGUCAGCGCGCCACAGGAUAUGCAGGCCUCG”, the “apparent Kd” value is, setting by setting: under setting [1], 14.2 nM; under setting [2], 35.1 nM.
In the same order, the values of “ACAUGAGGAUCACCCAUGUGUGCAUAGGAUAUUGAGGAUUAGGGAUGUUUUUUUGGAUUUGCCCACAAGAAGGAUGAAAGUGUU” are 10.6 nM and 10.5 nM.
Take “CUAGCUAUCGGAGGAUAUUCAUACCGGAAACGGACAUGAGGAUCACCCAUGUGCGGAAACGCUUGGGAGAAGGCCGAUAGCUAG”: the “apparent Kd” value amounted to 210 nM under setting [1] and 18.9 nM under setting [2].
Regarding “UUUUAACAUGAGGAUCACCCAUGUGAGGAUAUCGAAAUUUAUAUUAAUAUUUUUAUAUCGAGAAGGCACAUUUU”, the “apparent Kd” value stood at 92.8 nM under setting [3] and 78.4 nM under setting [4].
Take “GUAGCACAUGAAAAUAUAACAUGAGGAUCACCCAUGUGUUAUGAGGAUAUGGAUGUGAAGUUAAUCCAGAAGGCAUUAUGCUAC”: the “apparent Kd” value was determined as 21.5 nM under setting [1] and 11.7 nM under setting [2].
Taken in the same sequence, the figures for “GACUACGAGGGAGGAUAUCCUCAUUAAUUUGGUGGAGAAGGCCCUCUACAUGAGGAUCACCCAUGUAUCGCUAUAGUCAGACAU” were 9.92 nM and 6.95 nM.
For the sequence “GAUCGUAUCCUAGGAUAUUCAUAAAACAUGAGGAUCACCCAUGUUAACUUGGGAGAAGGAGGAUACGAUCAACAGCGAAAGCUG”, the “apparent Kd” value reads like this: under setting [1], 7.35 nM; under setting [2], 5.09 nM.
As for “UUUUAACAUGAGGAUCACCCAUGUGAGGAUAUCGAAAUUUAUAUUAAUAUUUAUUUAUCGAGAAGGCACAUUUU”, the “apparent Kd” value reads like this: under setting [3], 115 nM; under setting [4], 135 nM.
In the case of “ACCGGCGCUUACAUGAGGAUCACCCAUGUGCGCACUCGGGCACAGGAUAUCCAUGGUAAGUAUCGGGAGAAGGGUGAGAAGAAU”, the “apparent Kd” value under setting [1] came to 163 nM and the “apparent Kd” value under setting [2] was 309 nM.
As for “GCUAGGAUGUGAGGAUAUGCUGAGGAUACUUCAGCAGAAGGCACAUGAGGAUCACCCAUGUACACUUAUCAUAAAUACCCUAGC”, the “apparent Kd” value amounted to 12.7 nM under setting [3] and 16.2 nM under setting [4].
“GAUUGAGAGCAGGAUAUCUUAGAAAUGUAUGAAAGAGAAGGGCUCACAUGAGGAUCACCCAUGUGGUCCUAGAU”: the “apparent Kd” value reads like this: under setting [3], 32.7 nM; under setting [4], 256 nM.
As to “CGUAUGAUGUCAGGAUAUGACGCUGAGAGCACGUCAGAAGGGACAUGAGGAUCACCCAUGUUGGGCUAAUGAAGCUAUGGCACU”, the “apparent Kd” value came to 14.6 nM under setting [3] and 43.5 nM under setting [4].
Consider “CAGUAAUUCGAAGGAUAUGGUUACAUGAGGAUCACCCAUGUAUGAUUUGUGAUCUUAAAAUUGAUCCAGAAGGUCGAAUUACUG”, for which the “apparent Kd” value is, setting by setting: under setting [3], 206 nM; under setting [4], 330 nM.
With “CCCGCCCGCCCGCACGCGGAGCGACGAGAAGGUACACAUGAGGAUCACCCAUGUCGAGUGGGAGGUAAGGAUAUUGGACGGCGG”, the “apparent Kd” value is, setting by setting: under setting [1], 106 nM; under setting [2], 93.3 nM.
With “AUAUAACAUGAGGAUCACCCAUGUCAGGAUAUCGAACCCAACACAACCAAAAUGUCGGCGAGAAGGGACAAAAA”, the “apparent Kd” value reads like this: under setting [3], 35.4 nM; under setting [4], 32.7 nM.
In the same order, the values of “UGAAAUCAUGUAGGAUAUGCAUGGCGAAGCUACGCAGAAGGACAUGAGGAUCACCCAUGUUAUAGCUACUCAGUUCGGUGGCAA” are 38.5 nM and 195 nM.
As to “CUUUUGUGAGGAUAUCAGUAGUAGAACAAUAGUACUACUACUGAGAAGGCACAUGAGGAUCACCCAUGUUCUUC”, the “apparent Kd” value by setting is: under setting [3], 33.5 nM; under setting [4], 118 nM.
For the sequence “GGCUUAAACACAGGAUAUGGCCUUAGAGUGAGGCCAGAAGGGUGAAGUUCUCAUACAUGAGGAUCACCCAUGUCAAGGAGGCUA”, the “apparent Kd” value came out at 857 nM under setting [1] and 201 nM under setting [2].
For “AUAUUUAAUGAGGAUAUCGUUGCGGGUACGUAGCGAGAAGGCAUUACAUGAGGAUCACCCAUGUAGUGUGGGUU”, the “apparent Kd” value runs as follows: under setting [3], 21.3 nM; under setting [4], 68.3 nM.
Consider “AAGAGCGAUUCUCCCUUCCUACAUGAGGAUCACCCAUGUACGAGAAGGCGCCGUGGAUACCACGGUGAGGAUAUCGUGCGUUAC”, for which the “apparent Kd” value reads like this: under setting [3], 4.55 nM; under setting [4], 5.13 nM.
On to “GUGACGAAUGUAGGAUAUGCUGAGGAUAACUCAGCAGAAGGACAUGAGGAUCACCCAUGUAAUCCUAAUAAUAAAUAACGUCAC”, for which the “apparent Kd” value under setting [3] worked out at 12.7 nM and the “apparent Kd” value under setting [4] was 18.3 nM.
In the case of “GGUUCCAACACAGGAUAUGCUAUCCUUUGGGUAGCAGAAGGGUGAAAACAUGAGGAUCACCCAUGUGGAACCGGGCGUGAGCCC”, the “apparent Kd” value by setting is: under setting [1], 412 nM; under setting [2], 46.5 nM.
In the same order, the values of “UUUUACGUUUCGUAGCAGUGUCAUCGAGAAGGCCCUGACAUGAGGAUCACCCAUGUUGUUACAUGGGAGGAUAUCGAUGAUUUU” are 16.4 nM and 5.21 nM.
Take “UGAUCUGUCGCAGGAUAUUACGUUCGGGAUCUCACAUGAGGAUCACCCAUGUAAGAAGGGCGAACAGCAUUCCGGGUCGGGCAA”: the “apparent Kd” value under setting [3] is 19.6 nM and the “apparent Kd” value under setting [4] was 75.4 nM.
Taken in the same sequence, the figures for “GGAUGACAAAGUCAUCCAAUACGAACAUGAGGAUCACCCAUGUAGGAUAUGCUUCUCAAAGAGAAGCAGAAGGACAUGUGUCUU” were 28.7 nM and 158 nM.
Take “AGAUAACAUGUAGGAUAUCGAGGCCUGAGGCCUCGAGAAGGACAUGAGGAUCACCCAUGUUUGCCGAGCAUGGAAUCCCGCACU”: the “apparent Kd” value is, setting by setting: under setting [3], 58.6 nM; under setting [4], 425 nM.
Consider “UGUCGGAUGUAGAAGGGUAGUACAUGAGGAUCACCCAUGUUAACAUGGAAUACAGGAUAUGCGUAUAGUUUUUAUUAAAUUAUA”, for which the “apparent Kd” value is, setting by setting: under setting [3], 108 nM; under setting [4], 44.3 nM.
With “UAUGUGUCAGGAUAUUAGUAGUAAAUAAAUAAAAUUAUUACUGAGAAGGGACAUGAGGAUCACCCAUGUGCCUC”, the “apparent Kd” value came out at 32.8 nM under setting [3] and 354 nM under setting [4].
In the case of “CUUUCGUGAGGAUAUCAGUAGUAAAUAAAUAAAAUUACUACUGAGAAGGCACAUGAGGAUCACCCAUGUUCCUU”, the “apparent Kd” value came to 11.8 nM under setting [3] and 18.5 nM under setting [4].
As to “AUCUUGUCAGGAUAUCUGACAAGUGACUUCGGUCACAGUUCAGAGAAGGUACAUGAGGAUCACCCAUGUAGAAC”, the “apparent Kd” value runs as follows: under setting [3], 17.4 nM; under setting [4], 18.6 nM.
Take “AAAUAAACUAGCAUAAUAACCUCACAUGAGGAUCACCCAUGUCAGGAUAUCUGUCCUAAAAGGACAGAGAAGGGACGUGCUAGG”: the “apparent Kd” value by setting is: under setting [3], 5.68 nM; under setting [4], 6.95 nM.
Take “UGGUACUAGGAAGGAUAUGGGAAGAUACAUGAGGAUCACCCAUGUUUAAGAAUGCCGAGAGGCAACUAGAAGGCCCUAGUACCU”: the “apparent Kd” value is 596 nM under setting [1] and 135 nM under setting [2].
In the same order, the values of “GCGUUCUUGUAGAAGGUACAUACAAUAUCUUAUAAACACAUGACACAUGAGGAUCACCCAUGUUGUAAGGAUAUACAUGAACGC” are 6.29 nM and 7.73 nM.
In the case of “AAGGGACAUGAGGAUCACCCAUGUGAGGAUAUGCUAUGGAAAAUAAAAAAUAAACAUAGCAGAAGGCAUAAAAA”, the “apparent Kd” value came to 64.9 nM under setting [3] and 97 nM under setting [4].
Regarding “GUCGGAAACGACAAACGUAGCAUACGAGAAGGCUGAUCCGCGACAUGAGGAUCACCCAUGUAGUUAGAGGAUAUUGGAUGCUAC”, the “apparent Kd” value by setting is: under setting [1], 81.7 nM; under setting [2], 17.3 nM.
As for “GCGUUGAACGAGAAGGCCAAUACAUGAGGAUCACCCAUGUUAAGAUGUUUUGGAGGAUAUCGUACGUCGUCUCAUGAGCAACGC”, the “apparent Kd” value under setting [3] turned out to be 6.21 nM and the “apparent Kd” value under setting [4] was found to be 7.03 nM.
In the same order, the values of “UGUGAACAUGAGGAUCACCCAUGUGAGGAUAUACGAGCGUGAGAAAGAUAAAACGAGCGUAGAAGGCACAAGAA” are 75.1 nM and 102 nM.
As for “UGGAUGGUAUGAGGAUAUGCGCGCGAAACGCGCGCAGAAGGCAUGUCAAUAGACAUGAGGAUCACCCAUGUACUAUCCAUCCAC”, the “apparent Kd” value under setting [1] was 121 nM and the “apparent Kd” value under setting [2] is 9.41 nM.
In the case of “AGCAGACGAGGAUAUAGAUGGAAUGACAUGAGGAUCACCCAUGUGAUCGAUCUAUUGGGUUUAGAAGGUGUCUGCU”, the “apparent Kd” value runs as follows: under setting [3], 15.2 nM; under setting [4], 15.4 nM.
On to “GGAUCGAAUGUCAGGAUAUGCUGGUCCUUGGAUCAGCAGAAGGGACAUGAGGAUCACCCAUGUGACGACGGUCC”, for which the “apparent Kd” value is, setting by setting: under setting [3], 64.7 nM; under setting [4], 503 nM.
In the same order, the values of “AAAAGGCUAGGAUAUACAUGAGGAUCACCCAUGUGAGGGCACGGCCGGCGCGGGCCCGGUAGAAGGAGUCAAAA” are 18.4 nM and 17.6 nM.
Turning to “UGCCAAGCAGGAUAUGCACGUAAUAACAUGAGGAUCACCCAUGUGACCGAUUUAUAUUCUGCAGAAGGGCUUGGUU”, the “apparent Kd” value under setting [3] amounted to 138 nM and the “apparent Kd” value under setting [4] is 242 nM.
In the case of “AUACUCAUGUAAGGAUAUGCAGCCGUUUCGGCUGCAGAAGGUACUAUAAUACAUGAGGAUCACCCAUGUCUUUUUAAUUUAGAC”, the “apparent Kd” value was found to be 153 nM under setting [1] and 39.9 nM under setting [2].
Consider “UGUGUUUUUGUGAGGAUAUACUGUUUGUUUUGUUUGUAGAAGGUACAUGAGGAUCACCCAUGUUGUGUUUGGUU”, for which the “apparent Kd” value was 37.5 nM under setting [3] and 29.2 nM under setting [4].
As to “UUGUUAUAUGUAGGAUAUGCAUAUUAUUAUUAUGCAGAAGGACAUGAGGAUCACCCAUGUAUAUUAUUAUUAUAUAUUAUAUAU”, the “apparent Kd” value by setting is: under setting [3], 28.3 nM; under setting [4], 41.6 nM.
